What all share (type): functional
Test [1] has as its system Mycobacterium tuberculosis. The test can be described thus: Antimycobacterial activity against rifampicin/isoniazid/pyrazinamide-resistant Mycobacterium tuberculosis isolate P71 after 7 days by microplate alamar blue assay. The note with it: isolate P71, 168 h. The gist of the method: (§1)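 Each well held a 1/100 culture dilution plus 10-point two-fold DMSO dilutions (top 100 µg/mL, final DMSO 2%). INH and RIF were the positive controls. After 7 days at 37 °C, Tween 80 and alamarBlue were added for 16–24 h. MIC was the lowest concentration preventing the blue-to-pink change.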
Background: Alamar Blue is a resazurin reagent that responds to reducing activity.

For test [2], the system named is Mycobacterium tuberculosis. The test can be described thus: Antimycobacterial activity against rifampicin-resistant Mycobacterium tuberculosis isolate P103 after 7 days by microplate alamar blue assay. The note with it: isolate P103, 168 h. The gist of the method: as §1
Test [3] has as its system Mycobacterium tuberculosis. The test can be described thus: Antimycobacterial activity against rifampicin-resistant Mycobacterium tuberculosis isolate R7 after 7 days by microplate alamar blue assay. To be noted: isolate R7, 168 h. The gist of the method:
as §1

Test [4] relates to Mycobacterium tuberculosis. The test can be described thus: Antimycobacterial activity against rifampicin-resistant Mycobacterium tuberculosis isolate P98 after 7 days by microplate alamar blue assay. To be noted: isolate P98, 168 h. The gist of the method: as §1
In test [5] the test system is Mycobacterium tuberculosis. The test can be described thus: Antimycobacterial activity against rifampicin-resistant Mycobacterium tuberculosis isolate P90 after 7 days by microplate alamar blue assay. The note with it: isolate P90, 168 h. The method in brief:
as §1

For test [6], the system named is Mycobacterium tuberculosis. The test can be described thus: Antimycobacterial activity against rifampicin-resistant Mycobacterium tuberculosis isolate P91 after 7 days by microplate alamar blue assay. The note with it: isolate P91, 168 h. The method in brief: as §1

From ChEMBL document CHEMBL4257537, “Design, synthesis, and biological evaluation of m-amidophenol derivatives as a new class of antitubercular agents” (Medchemcomm, 2018) come the findings set out here.

In brackets after ≈: the same amount, converted by molar mass.

As a reminder, the MIC is the least concentration at which growth counts as inhibited. Read a low MIC as a more susceptible organism. As to `O=C(Nc1cc(O)cc(Cc2ccccc2)c1)C1CCCCC1`, the MIC was over 100 µg/mL in test [1]; 0.39 µg/mL (≈ 1.26 µM) in test [2]; 3.12 µg/mL (≈ 10.1 µM) in test [3]; over 100 µg/mL in test [4]; over 100 µg/mL in test [5]; 0.39 µg/mL (≈ 1.26 µM) in test [6].

In the case of `O=C(Nc1cc(O)cc(Cc2ccccc2)c1)c1ccccc1`, the MIC in test [1] is over 100 µg/mL; in test [2], 0.39 µg/mL (≈ 1.29 µM); in test [3], 0.78 µg/mL (≈ 2.57 µM); in test [4] it was over 100 µg/mL; in test [5] it was over 100 µg/mL; in test [6], 0.39 µg/mL (≈ 1.29 µM).
